# Data from ChEMBL document CHEMBL3603839, “Synthesis and antiproliferative activity of new bioconjugates of Salinomycin with amino acid esters” (Bioorg Med Chem Lett, 2015).
# pIC50: −log10 of the molar value.
# Tests used:
# [1] = Selectivity index, ratio of IC50 for mouse BALB/3T3 cells to IC50 for human LoVo/DX cells; format: functional
# How it was run: (§1)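 Selectivity index is the IC50 in normal BALB/3T3 fibroblasts divided by the IC50 in the respective cancer line. SI above 1.0 is taken as a favourable value.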
# BALB/3T3 = assay: Antiproliferative activity against mouse BALB/3T3 cells after 72 hrs; format: cell-based; conditions: BALB/3T3, 72 h
# How it was run: (§2)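 IC50 values (mean ± SD) were measured against human colon adenocarcinoma LoVo cells, their doxorubicin-resistant LoVo/DX subline, MV4-11 cells, and normal murine embryonic fibroblasts (BALB/3T3).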
# LoVo [2] = assay: Selectivity index, ratio of IC50 for mouse BALB/3T3 cells to IC50 for human LoVo cells; format: functional; how it was run: as §1
# MV4-11 [3] = assay: Selectivity index, ratio of IC50 for mouse BALB/3T3 cells to IC50 for human MV4-11 cells; format: functional; how it was run: as §1
# [4] = Antiproliferative activity against doxorubicin-resistant human LoVo/DX cells after 72 hrs; format: functional, cell-based; how it was run: as §2
# LoVo [5] = assay: Antiproliferative activity against human LoVo cells after 72 hrs; format: functional, cell-based; how it was run: as §2
# LoVo [6] = assay: Resistant index, ratio of IC50 for human LoVo/DX cells to IC50 for LoVo cells; format: functional
# How it was run: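 Resistance index was calculated from IC50 values obtained in the doxorubicin-resistant LoVo/DX subline and the parental LoVo line. RI 0–2 is classed as sensitive, 2–10 as moderately sensitive, and above 10 as strongly resistant.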
# MV4-11 [7] = assay: Antiproliferative activity against human MV4-11 cells after 72 hrs; format: functional, cell-based; conditions: MV4-11, 72 h; how it was run: as §2
# [8] = Ratio of cisplatin IC50 to compound IC50 for doxorubicin-resistant human LoVo/DX cells; format: functional
# [9] = Ratio of doxorubicin IC50 to compound IC50 for doxorubicin-resistant human LoVo/DX cells; format: functional
pIC50 (LoVo [5]),pIC50 (MV4-11 [7]),Structure (SMILES),Ratio IC50 [1],pIC50 (BALB/3T3),Ratio IC50 (LoVo [2]),Ratio IC50 (MV4-11 [3]),pIC50 [4],Ratio IC50 (LoVo [6]),Ratio IC50 [8],Ratio IC50 [9]
5.46,5.54,CC[C@@H](C(=O)[C@@H](C)[C@@H](O)[C@H](C)[C@@H]1O[C@@H]([C@@H](CC)C(=O)N[C@@H](Cc2ccccc2)C(=O)OC)CC[C@@H]1C)[C@H]1O[C@]2(C=C[C@@H](O)[C@]3(CC[C@@](C)([C@H]4CC[C@](O)(CC)[C@H](C)O4)O3)O2)[C@H](C)C[C@@H]1C,4.87,4.77,4.87,5.89,5.46,1,,
4.83,5.45,CC[C@@H](C(=O)[C@@H](C)[C@@H](O)[C@H](C)[C@@H]1O[C@@H]([C@@H](CC)C(=O)N[C@@H](Cc2ccc(O)cc2)C(=O)OC)CC[C@@H]1C)[C@H]1O[C@]2(C=C[C@@H](O)[C@]3(CC[C@@](C)([C@H]4CC[C@](O)(CC)[C@H](C)O4)O3)O2)[C@H](C)C[C@@H]1C,6.09,4.36,2.95,12.22,5.15,0.48,,
4.75,5.24,CC[C@@H](C(=O)[C@@H](C)[C@@H](O)[C@H](C)[C@@H]1O[C@@H]([C@@H](CC)C(=O)N[C@@H](CO)C(=O)OC)CC[C@@H]1C)[C@H]1O[C@]2(C=C[C@@H](O)[C@]3(CC[C@@](C)([C@H]4CC[C@](O)(CC)[C@H](C)O4)O3)O2)[C@H](C)C[C@@H]1C,5.16,4.40,2.27,6.9,5.11,0.44,,
5.44,6.10,CC[C@@H](C(=O)[C@@H](C)[C@@H](O)[C@H](C)[C@@H]1O[C@@H]([C@@H](CC)C(=O)N[C@@H](Cc2cnc[nH]2)C(=O)OC)CC[C@@H]1C)[C@H]1O[C@]2(C=C[C@@H](O)[C@]3(CC[C@@](C)([C@H]4CC[C@](O)(CC)[C@H](C)O4)O3)O2)[C@H](C)C[C@@H]1C,43.54,4.43,10.08,46.26,6.07,0.23,3,9

# Further lines, the molecule ahead of its results:
Structure (SMILES),pIC50 (LoVo [5]),pIC50 (MV4-11 [7]),Ratio IC50 [1],pIC50 (BALB/3T3),Ratio IC50 (LoVo [2]),Ratio IC50 (MV4-11 [3]),pIC50 [4],Ratio IC50 (LoVo [6]),Ratio IC50 [8],Ratio IC50 [9]
COc1cccc2c1C(=O)c1c(O)c3c(c(O)c1C2=O)C[C@@](O)(C(=O)CO)C[C@@H]3O[C@H]1C[C@H](N)[C@H](O)[C@H](C)O1 [DOXORUBICIN],7.05,7.30,0.04,6.51,3.44,6.2,5.14,80.67,,
CC[C@@H](C(=O)[C@@H](C)[C@@H](O)[C@H](C)[C@@H]1O[C@@H]([C@@H](CC)C(=O)O)CC[C@@H]1C)[C@H]1O[C@]2(C=C[C@@H](O)[C@]3(CC[C@@](C)([C@H]4CC[C@](O)(CC)[C@H](C)O4)O3)O2)[C@H](C)C[C@@H]1C [SALINOMYCIN],6.28,6.48,47.05,,52.38,84.12,6.23,1.11,,
CC[C@@H](C(=O)[C@@H](C)[C@@H](O)[C@H](C)[C@@H]1O[C@@H]([C@@H](CC)C(=O)NCC(=O)OC)CC[C@@H]1C)[C@H]1O[C@]2(C=C[C@@H](O)[C@]3(CC[C@@](C)([C@H]4CC[C@](O)(CC)[C@H](C)O4)O3)O2)[C@H](C)C[C@@H]1C,5.28,5.44,10.81,4.37,8.03,11.64,5.41,0.74,,
